From ChEMBL document CHEMBL3085641, “Development of thiophenic analogues of benzothiadiazine dioxides as new powerful potentiators of 2-amino-3-(3-hydroxy-5-methylisoxazol-4-yl)propionic acid (AMPA) receptors” (J Med Chem, 2013)
Calls of active or inactive are those of the source. The rule behind the calls is not given here.

Assays:
[1] = organism: Rattus norvegicus; test: Positive allosteric modulation of rat cortex AMPA receptor expressed in Xenopus laevis oocytes assessed as potentiation of (S)-AMPA-induced current amplitude at 10 uM by voltage clamp technique relative to (S)-AMPA; type: cell-based
Method in brief: (§1)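 Two-electrode voltage clamp at room temperature on Xenopus laevis oocytes expressing rat cortex poly(A+) mRNA, using 10 μM (S)-AMPA. Oocytes were pre-screened with 100 μM S22286, applied 45 s before, 30 s during and 30 s after AMPA; those with under 130-fold potentiation were excluded. Read-outs were drug concentrations for 2-fold or 5-fold current increase, EC50, and maximal effect as % of the AMPA current; n ≥ 3.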

[2] = organism: Rattus norvegicus; test: Positive allosteric modulation of AMPA receptor in rat hippocampal CA1 region assessed as potentiation of AMPA-induced excitatory postsynaptic field potential area in CA1 region at 10 uM relative to basal value; type: tissue-based; conditions: Hippocampus
Method in brief: (§2)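 Rat hippocampal slices were perfused with medium containing 1.2 mM Mg2+. EPSfPs were evoked in CA1 by Schaffer collateral stimulation, with compound at 10 μM. Area, amplitude and half-width were each normalized to the pre-application value (100%); n = 3.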

[3] = organism: Rattus norvegicus; test: Positive allosteric modulation of AMPA receptor in rat hippocampal CA1 region assessed as potentiation of AMPA-induced excitatory postsynaptic field potential amplitude in CA1 region at 10 uM relative to basal value; type: tissue-based; conditions: Hippocampus; method in brief: as §2
[4] = organism: Rattus norvegicus; test: Positive allosteric modulation of rat brain AMPA receptor assessed as potentiation of 2 fold of (S)-AMPA-induced current amplitude by FlipR method
Method in brief: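 Primary neuron cultures from rat embryonic cortex were stimulated with 300 μM AMPA. Membrane depolarization was read with a fluorescent membrane-potential dye in an imaging plate reader. Reported value is the drug concentration doubling the AMPA-induced fluorescence; n = 3, mean ± SEM (some n = 2).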

[5] = organism: Rattus norvegicus; test: Positive allosteric modulation of rat cortex AMPA receptor expressed in Xenopus laevis oocytes assessed as concentration required to 2 fold potentiation of (S)-AMPA-induced current amplitude by voltage clamp technique; type: cell-based; method in brief: as §1
[6] = tested on: Mus musculus; test: Acute toxicity in mouse assessed as convulsion followed by apathy at 30 mg/kg, po; type: organism-based; set-up: dose 30 mg/kg, route oral; conditions: in vivo
Method in brief: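 Irwin screen for acute neurotoxicity in mice: single oral dose of 30 mg/kg, then behavioural and physiological state recorded (convulsions, apathy, body temperature). Five animals per compound.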

[7] = organism: Rattus norvegicus; test: Positive allosteric modulation of AMPA receptor in rat hippocampal CA1 region assessed as potentiation of AMPA-induced excitatory postsynaptic field potential half-width in CA1 region at 10 uM relative to basal value; type: tissue-based; conditions: Hippocampus; method in brief: as §2
[8] = tested on: Mus musculus; test: Toxicity in mouse assessed as hypothermia at 30 mg/kg, po; type: organism-based; set-up: dose 30 mg/kg, route oral; conditions: in vivo
Method in brief: (§3)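 Irwin test in mice: a single oral dose of 30 mg/kg, five animals per compound. Behavioural and physiological changes were recorded, including body temperature at 30 min post-dose.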

[9] = organism: Rattus norvegicus; test: Positive allosteric modulation of rat cortex AMPA receptor expressed in Xenopus laevis oocytes assessed as concentration required to 5 fold potentiation of (S)-AMPA-induced current amplitude by voltage clamp technique; type: cell-based; method in brief: as §1
[10] = Positive allosteric modulation of rat cortex AMPA receptor expressed in Xenopus laevis oocytes assessed as potentiation of (S)-AMPA-induced current amplitude by voltage clamp technique; type: cell-based; method in brief: as §1
[11] = tested on: Mus musculus; test: Cognitive enhancing effect in CD-1 mouse assessed as recognition of familiar object at 0.3 to 1 mg/kg, po after 1 hr by object recognition test; type: functional, organism-based
Method in brief: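 Three-session object recognition test in CD1 mice, with a 24 h interval between sessions. Dosing was oral, 1 h before each session. Read-out was a discrimination index: exploration time of the new object minus that of the familiar object in the last session. n = 13; one-way ANOVA versus control.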

[12] = organism: Rattus norvegicus; test: Agonist activity at AMPA receptor in Wistar rat hippocampus assessed as [3H]-NA release at 300 uM relative to control
Method in brief: (§4)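 Transverse hippocampal slices (300 μm) were loaded with [3H]noradrenaline ([…]) for 30 min at 37 °C, rinsed, then superfused with Krebs buffer, (S)-AMPA, or (S)-AMPA plus compound. Superfusate was collected in 5 min fractions and counted by scintillation. Fractional release was normalized to total radioactivity in all fractions plus tissue. Compound alone was compared with basal DMSO release, and co-application with (S)-AMPA alone (100%).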

[13] = tested on: Mus musculus; test: Toxicity in mouse assessed as hypothermia at 30 mg/kg, po after 30 mins; type: organism-based; set-up: dose 30 mg/kg, route oral; conditions: in vivo, 0.5 h; method in brief: as §3
[14] = tested on: Rattus norvegicus; test: Positive allosteric modulation of AMPA receptor in Wistar rat dentate gyrus assessed as increase in tetanus-induced field excitatory postsynaptic potential amplitude at 30 mg/kg, ip administered 1 hr prior to tetanus challenge measured after 3 hrs relative to vehicle-treated control; type: functional, organism-based; set-up: dose 30 mg/kg
Method in brief: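 Anaesthetised Wistar rats, 30 mg/kg ip. Field EPSPs recorded in hippocampal dentate gyrus, each amplitude the average of four stimuli. Values normalised to the mean of the 1 h baseline before injection, taken as 100%. LTP induced by tetanic stimulation 1 h after injection, then EPSPs followed for 3 h.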

[15] = organism: Rattus norvegicus; test: Positive allosteric modulation of AMPA receptor in Wistar rat hippocampus assessed as potentiation of (S)-AMPA-induced [3H]-NA release at 300 uM relative to (S)-AMPA; method in brief: as §4
[16] = tested on: Rattus norvegicus; test: Positive allosteric modulation of AMPA receptor in Wistar rat dentate gyrus assessed as increase in field excitatory postsynaptic potential amplitude at 30 mg/kg, ip after 1 hr; type: functional, organism-based; set-up: dose 30 mg/kg
Method in brief: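 Anesthetized Wistar rats received 30 mg/kg ip. EPSfPs were recorded in the hippocampal dentate gyrus, with amplitude averaged over four stimuli. Values were normalized to the mean response during the 1 h baseline before injection (100%). One hour after injection, LTP was induced by tetanic stimulation and EPSfPs were followed for 3 h.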

[17] = tested on: Mus musculus; test: Toxicity in mouse assessed as reduction in body temperature at 30 mg/kg, ip; type: organism-based; set-up: dose 30 mg/kg, route intraperitoneal; conditions: in vivo

Structure (SMILES) | Emax [1] [%] | Activity [4] [µM] | Activity [5] [µM] | further results
O=S1(=O)NCN(CCF)c2cc(Cl)sc21 | 5600 | 3.32 | 2 | Activity [2]: 9.3%; Activity [3]: 33.7%; Activity [6]: Toxic
O=S1(=O)N=CN(CC(F)F)c2cc(Cl)sc21 | – | 100 | – | –
CN1CNS(=O)(=O)c2c(Cl)sc(Cl)c21 | 2920 | – | 5.4 | –
CCCN1CNS(=O)(=O)c2sc(Cl)cc21 | 2090 | 25.1 | 15 | –
CC(C)N1CNS(=O)(=O)c2sc(Cl)cc21 | 217 | 9.55 | 4.2 | –
CC(C)N1C=NS(=O)(=O)c2sc(Cl)cc21 | > 277 | > 100 | > 100 | –
CN1C=NS(=O)(=O)c2c(Cl)sc(Cl)c21 | > 413 | – | 81 | –
O=S1(=O)NCN(CCF)c2c(Cl)sc(Cl)c21 | > 485 | > 100 | 113 | –
O=S1(=O)NCNc2cc(Cl)sc21 | 253 | > 100 | 216 | –
CCCN1CNS(=O)(=O)c2c(Cl)sc(Cl)c21 | > 126 | > 100 | > 300 | –
O=S1(=O)NCNc2c(Cl)sc(Cl)c21 | > 973 | > 100 | 72 | –
CCN1C=NS(=O)(=O)c2cc(Cl)sc21 | – | > 100 | – | –
O=S1(=O)NCN(CC(F)F)c2cc(Cl)sc21 | 2560 | 2.9 | 1.6 | Activity [2]: 22.7%; Activity [3]: 15.3%; Activity [7]: 14.3%; Activity [8]: 60%
O=S1(=O)N=CN(CC(F)F)c2c(Cl)sc(Cl)c21 | – | > 100 | – | –
O=S1(=O)N=CN(CCF)c2c(Cl)sc(Cl)c21 | > 2330 | 20.3 | 26.5 | –
O=S1(=O)N=CN(CCCF)c2cc(Cl)sc21 | 107 | 100 | > 300 | –
CCN1CNS(=O)(=O)c2sc(Cl)cc21 | 2270 | – | 3.6 | Activity [9]: 18.5 µM; EC50 [10]: 9.2 µM
CCCN1C=NS(=O)(=O)c2c(Cl)sc(Cl)c21 | – | > 100 | – | –
O=S1(=O)NCN(CCCF)c2cc(Cl)sc21 | > 3780 | > 45.7 | 12 | –
CCN1C=NS(=O)(=O)c2sc(Cl)cc21 | > 175 | > 100 | 172 | –
CCN1CNS(=O)(=O)c2cc(Cl)sc21 | 2830 | 10.4 | 4.4 | Activity [9]: 24 µM; Activity [11]: Active; Activity [12]: 34%; Activity [2]: 18.3%; Activity [13]: Non-toxic; Activity [3]: 3.7%; Activity [14]: Active; Activity [7]: 11.7%; Activity [15]: 281%; Activity [16]: Active; EC50 [10]: 11 µM
CCCN1C=NS(=O)(=O)c2sc(Cl)cc21 | 2070 | > 100 | – | T [17]: 4.6 °C
CN1C=NS(=O)(=O)c2sc(Cl)cc21 | – | > 100 | > 166 | –
O=S1(=O)N=CN(CCF)c2cc(Cl)sc21 | 204 | > 100 | > 300 | –
CCN1CNS(=O)(=O)c2c(Cl)sc(Cl)c21 | > 955 | > 55 | 71 | –
O=S1(=O)NCN(CC(F)F)c2c(Cl)sc(Cl)c21 | > 227 | > 100 | 235 | –
CN1CNS(=O)(=O)c2sc(Cl)cc21 | > 462 | – | 36 | –
O=S1(=O)N=CNc2c(Cl)sc(Cl)c21 | – | – | > 100 | –
O=S1(=O)N=CN(CF)c2cc(Cl)sc21 | – | > 100 | – | –
CCN1C=NS(=O)(=O)c2c(Cl)sc(Cl)c21 | > 1000 | – | 42 | –
